Test results as given in ChEMBL document CHEMBL3877264, “Quinolidene-rhodanine conjugates: Facile synthesis and biological evaluation” (Eur J Med Chem, 2017).
In brackets after ≈: the same amount, converted by molar mass.

Columns and labels:
Format in all cases: functional
Pseudomonas fluorescens [1] = assay: Growth inhibition of Pseudomonas fluorescens NCIM 2036 at 3 ug/ml measured after 8 hrs relative to control; settings: NCIM 2036, 8 h, read-out: GI
Summary of the method: (§1)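 Bacteria grown in LB at 37 °C and 180 rpm to OD 1. Compounds added to wells, then 0.1% inoculum of 1 OD culture (620 nm). Growth read as OD at 620 nm after 8 h for gram-negative and after 12 h for gram-positive strains.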

Candida albicans = assay: Antifungal activity against Candida albicans NCIM 3471 by standard agar method
Summary of the method: (§2)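 MICs determined by standard agar method; DMSO as solvent control.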

Bacillus subtilis [2] = assay: Antibacterial activity against Bacillus subtilis NCIM 2079 measured after 12 hrs; settings: NCIM 2079, 12 h; summary of the method: as §1
Escherichia coli [3] = assay: Antibacterial activity against Escherichia coli NCIM 2688 measured after 8 hrs; settings: NCIM 2688, 8 h; summary of the method: as §1
Staphylococcus aureus [4] = assay: Antibacterial activity against of Staphylococcus aureus NCIM 2010 measured after 12 hrs; settings: NCIM 2010, 12 h; summary of the method: as §1
Escherichia coli [5] = assay: Growth inhibition of Escherichia coli NCIM 2688 at 30 ug/ml measured after 8 hrs relative to control; settings: NCIM 2688, 8 h, read-out: GI; summary of the method: as §1
[6] = tested on: Mycobacterium tuberculosis; assay: Growth inhibition of Mycobacterium bovis BCG ATCC 35743 at dormant stage at 30 ug/ml measured after 12 days by nitrate reductase dye based two fold dilution method relative to control; settings: BCG str. ATCC 35743, 288 h, read-out: GI
Summary of the method: (§3)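 M. bovis BCG was grown in Dubos medium and assayed in Mycobacterium pheli minimal medium (pH 6.6), with compounds from DMSO stocks. Incubation lasted 8 days for active and 12 days for dormant cultures. Viability was read by nitrate reductase at 540 nm against cell-free blanks, with vehicle set as 100% growth. Primary screen was at 30, 10 and 3 µg/ml, in triplicate, mean ± SD. MIC was taken from dose-response curves.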

Bacillus subtilis [7] = assay: Growth inhibition of Bacillus subtilis NCIM 2079 at 3 ug/ml measured after 12 hrs relative to control; settings: NCIM 2079, 12 h, read-out: GI; summary of the method: as §1
[8] = tested on: Mycobacterium tuberculosis; assay: Growth inhibition of Mycobacterium bovis BCG ATCC 35743 at active stage measured after 8 days by nitrate reductase dye based two fold dilution method; settings: BCG str. ATCC 35743, 192 h; summary of the method: as §3
Bacillus subtilis [9] = assay: Growth inhibition of Bacillus subtilis NCIM 2079 at 30 ug/ml measured after 12 hrs relative to control; settings: NCIM 2079, 12 h, read-out: GI; summary of the method: as §1
Pseudomonas fluorescens [10] = assay: Growth inhibition of Pseudomonas fluorescens NCIM 2036 at 30 ug/ml measured after 8 hrs relative to control; settings: NCIM 2036, 8 h, read-out: GI; summary of the method: as §1
Staphylococcus aureus [11] = assay: Growth inhibition of Staphylococcus aureus NCIM 2010 at 10 ug/ml measured after 12 hrs relative to control; settings: NCIM 2010, 12 h, read-out: GI; summary of the method: as §1
[12] = tested on: Mycobacterium tuberculosis; assay: Growth inhibition of Mycobacterium bovis BCG ATCC 35743 at dormant stage at 3 ug/ml measured after 12 days by nitrate reductase dye based two fold dilution method relative to control; settings: BCG str. ATCC 35743, 288 h, read-out: GI; summary of the method: as §3
Aspergillus niger = assay: Antifungal activity against Aspergillus niger NCIM 1196 by standard agar method; summary of the method: as §2
[13] = Antifungal activity against Cryptococcus neoformans NCIM 576 by standard agar method; summary of the method: as §2
Aspergillus flavus = assay: Antifungal activity against Aspergillus flavus NCIM 539 by standard agar method; summary of the method: as §2
Bacillus subtilis [14] = assay: Growth inhibition of Bacillus subtilis NCIM 2079 at 10 ug/ml measured after 12 hrs relative to control; settings: NCIM 2079, 12 h, read-out: GI; summary of the method: as §1
Escherichia coli [15] = assay: Growth inhibition of Escherichia coli NCIM 2688 at 10 ug/ml measured after 8 hrs relative to control; settings: NCIM 2688, 8 h, read-out: GI; summary of the method: as §1
Escherichia coli [16] = assay: Growth inhibition of Escherichia coli NCIM 2688 at 3 ug/ml measured after 8 hrs relative to control; settings: NCIM 2688, 8 h, read-out: GI; summary of the method: as §1
[17] = tested on: Mycobacterium tuberculosis; assay: Growth inhibition of Mycobacterium bovis BCG ATCC 35743 at dormant stage at 10 ug/ml measured after 12 days by nitrate reductase dye based two fold dilution method relative to control; settings: BCG str. ATCC 35743, 288 h, read-out: GI; summary of the method: as §3
[18] = Antifungal activity against Fusarium oxysporum NCIM 1332 by standard agar method; summary of the method: as §2
Staphylococcus aureus [19] = assay: Growth inhibition of Staphylococcus aureus NCIM 2010 at 30 ug/ml measured after 12 hrs relative to control; settings: NCIM 2010, 12 h, read-out: GI; summary of the method: as §1
[20] = tested on: Mycobacterium tuberculosis; assay: Growth inhibition of Mycobacterium tuberculosis H37Ra ATCC 25177 at dormant stage measured after 12 days by XTT dye based two fold dilution method; settings: H37Ra ATCC 25177, 288 h
Summary of the method: (§4)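 MTB H37Ra was grown in Dubos medium, then exposed in Mycobacterium pheli minimal medium (pH 6.6) to compounds dissolved in DMSO. The assay ended on day 8 (active) or day 12 (dormant). Viable cells were measured by XTT reduction menadione assay at 470 nm, blank-corrected, relative to vehicle control. Triplicates were expressed as mean ± SD. MIC came from dose-response curves.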

[21] = tested on: Mycobacterium tuberculosis; assay: Growth inhibition of Mycobacterium tuberculosis H37Ra ATCC 25177 at active stage measured after 8 days by XTT dye based two fold dilution method; settings: H37Ra ATCC 25177, 192 h; summary of the method: as §4
Pseudomonas fluorescens [22] = assay: Antibacterial activity against Pseudomonas fluorescens NCIM 2036 measured after 8 hrs; settings: NCIM 2036, 8 h; summary of the method: as §1
Pseudomonas fluorescens [23] = assay: Growth inhibition of Pseudomonas fluorescens NCIM 2036 at 10 ug/ml measured after 8 hrs relative to control; settings: NCIM 2036, 8 h, read-out: GI; summary of the method: as §1
Staphylococcus aureus [24] = assay: Growth inhibition of Staphylococcus aureus NCIM 2010 at 3 ug/ml measured after 12 hrs relative to control; settings: NCIM 2010, 12 h, read-out: GI; summary of the method: as §1
[25] = tested on: Mycobacterium tuberculosis; assay: Growth inhibition of Mycobacterium bovis BCG ATCC 35743 at dormant stage measured after 12 days by nitrate reductase dye based two fold dilution method; settings: BCG str. ATCC 35743, 288 h; summary of the method: as §3

SMILES	inhibition of growth at 3 µg/mL (Pseudomonas fluorescens [1]) [%]	MIC (Candida albicans) [µg/mL]	MIC (Bacillus subtilis [2]) [µg/mL]	MIC (Escherichia coli [3]) [µg/mL]	MIC (Staphylococcus aureus [4]) [µg/mL]	inhibition of growth at 30 µg/mL (Escherichia coli [5]) [%]	inhibition of growth at 30 µg/mL [6] [%]	inhibition of growth at 3 µg/mL (Bacillus subtilis [7]) [%]	IC50 [8] [µg/mL]	IC90 [8] [µg/mL]	inhibition of growth at 30 µg/mL (Bacillus subtilis [9]) [%]	inhibition of growth at 30 µg/mL (Pseudomonas fluorescens [10]) [%]	inhibition of growth at 10 µg/mL (Staphylococcus aureus [11]) [%]	inhibition of growth at 3 µg/mL [12] [%]	MIC (Aspergillus niger) [µg/mL]	MIC [13] [µg/mL]	MIC (Aspergillus flavus) [µg/mL]	inhibition of growth at 10 µg/mL (Bacillus subtilis [14]) [%]	inhibition of growth at 10 µg/mL (Escherichia coli [15]) [%]	inhibition of growth at 3 µg/mL (Escherichia coli [16]) [%]	also measured
CCOc1ccc2nc(Cl)c(/C=C3\SC(=S)N(CCC(=O)O)C3=O)cc2c1	-85	200 (≈ 473 µM)	> 30	> 30	> 30	14.8	32.5	-2.45	> 30	> 30	-4.16	7.19	-39.4	21.5	175 (≈ 414 µM)	175 (≈ 414 µM)	100 (≈ 236 µM)	-8.28	7.42	5.32	inhibition of growth at 10 µg/mL [17]: 33%; MIC [18]: 125 µg/mL (≈ 296 µM); inhibition of growth at 30 µg/mL (Staphylococcus aureus [19]): -27.7%; IC50 [20]: > 30 µg/mL; IC90 [20]: > 30 µg/mL; IC50 [21]: > 30 µg/mL; IC90 [21]: > 30 µg/mL; MIC (Pseudomonas fluorescens [22]): > 30 µg/mL; inhibition of growth at 10 µg/mL (Pseudomonas fluorescens [23]): -40.5%; inhibition of growth at 3 µg/mL (Staphylococcus aureus [24]): -5.78%; IC50 [25]: > 30 µg/mL; IC90 [25]: > 30 µg/mL
Cc1ccc2cc(/C=C3\SC(=S)N(CCC(=O)O)C3=O)c(Cl)nc2c1	5.88	25 (≈ 63.6 µM)	> 30	> 30	> 30	10.3	-9.18	-6.11	> 30	> 30	-7.94	6.75	-17.8	19.1	150 (≈ 382 µM)	150 (≈ 382 µM)	150 (≈ 382 µM)	-5.45	28.8	18.5	inhibition of growth at 10 µg/mL [17]: 7.51%; MIC [18]: 100 µg/mL (≈ 255 µM); inhibition of growth at 30 µg/mL (Staphylococcus aureus [19]): -15%; IC50 [20]: > 30 µg/mL; IC90 [20]: > 30 µg/mL; IC50 [21]: > 30 µg/mL; IC90 [21]: > 30 µg/mL; MIC (Pseudomonas fluorescens [22]): > 30 µg/mL; inhibition of growth at 10 µg/mL (Pseudomonas fluorescens [23]): 17.1%; inhibition of growth at 3 µg/mL (Staphylococcus aureus [24]): -6.25%; IC50 [25]: > 30 µg/mL; IC90 [25]: > 30 µg/mL
